Assays:
[1] = Partition coefficient, log P of the compound; assay type: physicochemical; settings: octanol/water
[2] = system: A549; experiment: Antiproliferative activity against human A549 cells after 48 hrs by MTT assay; assay type: functional, cell-based; settings: A549, 48 h
Method in brief: (§1)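 Cells from the Institute of Cell Biology, CAS (Shanghai), grown in RPMI-1640 with 10% FBS and 100 U/mL penicillin-streptomycin at 37 °C under 5% CO2. Cells were exposed to compounds for 48 h, and viability was read by MTT (or MTS). IC50, the concentration giving 50% inhibition, was calculated by the Logit method. Data are representative of 3 independent experiments.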

[3] = system: HepG2; experiment: Antiproliferative activity against human HepG2 cells after 48 hrs by MTT assay; assay type: functional, cell-based; settings: HepG2, 48 h; method in brief: as §1
[4] = system: K562; experiment: Antiproliferative activity against human K562 cells after 48 hrs by MTT assay; assay type: functional, cell-based; settings: K562, 48 h; method in brief: as §1
[5] = system: HCT-116; experiment: Antiproliferative activity against human HCT116 cells after 72 hrs by MTT assay; assay type: functional, cell-based; settings: HCT-116, 72 h
[6] = system: HepG2; experiment: Antiproliferative activity against human HepG2 cells after 72 hrs by MTT assay; assay type: functional, cell-based; settings: HepG2, 72 h
[7] = system: NCI-H1975; experiment: Antiproliferative activity against human NCI-H1975 cells after 72 hrs by MTT assay; assay type: functional, cell-based; settings: NCI-H1975, 72 h
[8] = system: K562; experiment: Antiproliferative activity against human K562 cells; assay type: functional, cell-based; method in brief: as §1
[9] = system: HepG2; experiment: Antiproliferative activity against human HepG2 cells; assay type: functional, cell-based; method in brief: as §1
[10] = system: HUVEC; experiment: Antiproliferative activity against human HUVEC cells after 48 hrs by MTT assay; assay type: cell-based; method in brief: as §1
[11] = Selectivity index, ratio of IC50 for HUVEC to IC50 for human K562 cells; assay type: toxicity; settings: HUVEC versus K562 cells, read-out: Ratio IC50
Method in brief: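 K562 tumor cells and HUVEC grown in RPMI-1640 with 10% FBS and penicillin-streptomycin at 37 °C under 5% CO2. Viability was read by MTT or MTS assay, with tumor cells exposed to compounds for 48 h. IC50 values came from the Logit method across 3 independent experiments. The index is HUVEC IC50 divided by K562 IC50.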

[12] = system: K562; experiment: Antiproliferative activity against human K562 cells by MTT assay; assay type: functional, cell-based; method in brief: as §1
[13] = Antiproliferative activity against human SPCA1 cells by MTT assay; assay type: functional, cell-based
[14] = system: A549; experiment: Antiproliferative activity against human A549 cells by MTT assay; assay type: functional, cell-based; method in brief: as §1

C/C=C/c1ccc(O)c(-c2cc(/C=C/C)ccc2O)c1
logP [1]: 5.36

C=CCc1cc(O)c(O)c(-c2cc(CC=C)cc(O)c2O)c1
logP [1]: 3.76

C=CCc1cccc(-c2cccc(CC=C)c2O)c1O
logP [1]: 4.75

C=CCc1ccc(O)c(-c2ccc(OCC)c(CC=C)c2)c1
logP [1]: 5.45

C=CCc1ccc(OCC)c(-c2ccc(O)c(CC=C)c2)c1
logP [1]: 5.66

C=CCc1cc(C=O)c(OC)c(-c2ccc(O)c(CC=C)c2)c1
logP [1]: 5

C=CCc1cc(C=O)c(OC)c(-c2ccc(OC)c(CC=C)c2)c1
logP [1]: 5.07

C=CCc1cc(C=O)c(OCC)c(-c2ccc(OCC)c(CC=C)c2)c1
logP [1]: 5.82

C=CCc1cc(CO)c(O)c(-c2ccc(O)c(CC=C)c2)c1
logP [1]: 4.27

C=CCc1cc(CO)c(O)c(-c2cc(CO)c(O)c(CC=C)c2)c1
logP [1]: 3.33

C=CCc1ccc(OC)c(-c2cc(CC=C)ccc2OC)c1
logP [1]: 5.35

Oc1ccccc1-c1ccccc1O
logP [1]: 3.2

C=CCc1cc(Br)c(O)c(-c2ccc(OC)c(CC=C)c2)c1
logP [1]: 5.81

C=CCc1cc(-c2ccc(OC)c(CC=C)c2)c(O)c(-c2ccc(OC)c(CC=C)c2)c1
logP [1]: 7.61

C=CCc1cc(-c2ccc(OC)c(CC=C)c2)ccc1O
logP [1]: 5.28

C=CCc1cc(-c2cccc(CC=C)c2O)ccc1OC
logP [1]: 5.05

C=CCc1ccc(O)c(-c2cccc(CC=C)c2O)c1
logP [1]: 4.77

C=CCc1cc(C(C)(C)c2ccc(O)c(CC=C)c2)ccc1O
logP [1]: 5.8

C=CCc1cc(C2(c3ccc(O)c(CC=C)c3)CCCCC2)ccc1O
logP [1]: 6.97

C=CCc1cc(C(=C(Cl)Cl)c2ccc(O)c(CC=C)c2)ccc1O
logP [1]: 6.17

C=CCc1cc(C(c2ccc(O)c(CC=C)c2)c2ccccn2)ccc1O
logP [1]: 5.41

C=CCc1cc(/C(CC)=C(\CC)c2ccc(O)c(CC=C)c2)ccc1O
logP [1]: 6.74

C=CCc1cc(-c2ccc(O)c(CC=C)c2)ccc1O
logP [1]: 5.21

C=CCc1cc(Cc2ccc(O)c(CC=C)c2)ccc1O
logP [1]: 5.38

CCCc1ccc(O)c(-c2cc(CCC)ccc2O)c1
logP [1]: 5.76

CCCc1ccc(O)c(-c2ccc(O)c(CCC)c2)c1
IC50 [2]: 30.4 µM
IC50 [3]: 30.8 µM
logP [1]: 5.97
IC50 [4]: 18.2 µM

C=CCc1cc(-c2cccc(CC=C)c2O)ccc1O
logP [1]: 4.98

COc1ccc(-c2cc(/C=C/C=O)ccc2O)cc1/C=C/C=O
logP [1]: 4.34

C=CCc1ccc(O)c(-c2ccc(O)c(CC(O)CO)c2)c1 (stereo not given)
IC50 [2]: 90.4 µM
IC50 [3]: 25.3 µM
logP [1]: 3.08
IC50 [4]: 100 µM

C=CCc1cc(/C=N\C2CCCCC2)c(O)c(-c2ccc(O)c(CC=C)c2)c1
logP [1]: 6.67

C=CCc1ccc(O)c(-c2ccc(O)c(CC(O)COC)c2)c1 (stereo not given)
IC50 [5]: > 40 µM
IC50 [6]: > 40 µM
logP [1]: 3.7
IC50 [7]: > 40 µM

C=CCc1cc(CN2CCOCC2)c(O)c(-c2cc(CC=C)c(O)c(CN3CCOCC3)c2)c1
IC50 [8]: > 40 µM
IC50 [9]: > 40 µM
logP [1]: 3.95

O=Cc1ccc(O)c(-c2ccc(O)c(CC3CO3)c2)c1 (stereo not given)
IC50 [5]: > 40 µM
IC50 [6]: > 40 µM
logP [1]: 3.16
IC50 [7]: > 40 µM

C=CCc1cc(CN2CCC(O)CC2)c(O)c(-c2cc(CC=C)c(O)c(CN3CCC(O)CC3)c2)c1
IC50 [8]: 25.5 µM
IC50 [9]: > 40 µM
logP [1]: 2.31

C=CCc1ccc(O)c(-c2ccc3oc(C)cc3c2)c1
IC50 [2]: 71.5 µM
IC50 [3]: 107 µM
logP [1]: 4.79
IC50 [4]: 67.9 µM

C=CCc1cc(NC(=O)CCl)c(O)c(-c2cc(CC=C)c(O)c(NC(=O)CCl)c2)c1
IC50 [2]: 29.3 µM
IC50 [3]: 19.1 µM
logP [1]: 4.22
IC50 [4]: 21.6 µM

CCCc1ccc(O)c(-c2ccc3oc(C)cc3c2)c1
IC50 [2]: 61.9 µM
IC50 [3]: 88.3 µM
logP [1]: 5.27
IC50 [4]: 73.9 µM

C=CCc1cc(CN2CCSCC2)c(O)c(-c2cc(CC=C)c(O)c(CN3CCSCC3)c2)c1
IC50 [8]: > 40 µM
IC50 [9]: > 40 µM
logP [1]: 5.03

C=CCc1cc(/C=N\CCCCCC)c(O)c(-c2ccc(O)c(CC=C)c2)c1
logP [1]: 7.22

C=CCc1cc2c(c(-c3cc(CC=C)c4c(c3)NC(=O)CO4)c1)OCC(=O)N2
IC50 [2]: 37 µM
IC50 [10]: 82.1 µM
selectivity ratio [11]: 11.6
IC50 [3]: 27.4 µM
logP [1]: 3.29
IC50 [4]: 7.08 µM

CCCc1cc(C)c(O)c(-c2cc(C)c(O)c(CCC)c2)c1
IC50 [2]: 29.2 µM
IC50 [3]: 34.5 µM
logP [1]: 6.51
IC50 [4]: 26.2 µM

C=CCc1cc(N=O)c(O)c(-c2cc(CC=C)c(O)c(N=O)c2)c1
IC50 [2]: > 128 µM
IC50 [3]: > 128 µM
logP [1]: 4.45
IC50 [4]: > 128 µM

C=CCc1cc(-c2ccc3c(c2)OCCO3)ccc1OC
logP [1]: 4.05

C=CCc1cc(/C=N\c2ccc(N)cc2)c(O)c(-c2ccc(O)c(CC=C)c2)c1
logP [1]: 5.54

C=CCc1cc(CN2CCC(N)CC2)c(O)c(-c2cc(CC=C)c(O)c(CN3CCC(N)CC3)c2)c1
IC50 [8]: 9.1 µM
IC50 [9]: 17 µM
logP [1]: 2.79

C=CCc1ccc(O)c(-c2cc(CC=C)c3oncc3c2)c1
logP [1]: 4.78

C=CCc1cc(CN2CCN(C)CC2)c(O)c(-c2cc(CC=C)c(O)c(CN3CCN(C)CC3)c2)c1
IC50 [8]: > 40 µM
IC50 [9]: > 40 µM
logP [1]: 4.04

C=CCc1cc(/C=N\c2ccccc2)c(O)c(-c2ccc(O)c(CC=C)c2)c1
logP [1]: 6.47

C=CCc1ccc(O)c(-c2ccc(O)c(/C=C\C)c2)c1
IC50 [5]: 19.9 µM
IC50 [6]: 31.6 µM
logP [1]: 5.1
IC50 [7]: 39.8 µM

C=CCc1ccc(O)c(-c2ccc3c(c2)CC(C)O3)c1 (stereo not given)
IC50 [2]: 116 µM
IC50 [3]: 126 µM
logP [1]: 4.65
IC50 [4]: 126 µM

C=CCc1cc(/C=N/O)c(O)c(-c2ccc(O)c(CC=C)c2)c1
logP [1]: 5.35

C=CCc1cc(N)c(O)c(-c2cc(N)c(O)c(CC=C)c2)c1
IC50 [2]: > 128 µM
IC50 [3]: > 128 µM
logP [1]: 3.62
IC50 [4]: > 128 µM

C=CCc1cc(CN(C)C)c(O)c(-c2cc(CC=C)c(O)c(CN(C)C)c2)c1
IC50 [2]: 60.8 µM
IC50 [3]: 47.5 µM
logP [1]: 4.26
IC50 [4]: 31.6 µM

OCC(O)Cc1ccc(O)c(-c2ccc(O)c(CC(O)CO)c2)c1 (stereo not given)
IC50 [2]: > 128 µM
IC50 [3]: > 128 µM
logP [1]: 1.16
IC50 [4]: > 128 µM

C=CCc1cc(NC(=O)C=C)c(O)c(-c2cc(CC=C)c(O)c(NC(=O)C=C)c2)c1
IC50 [2]: 16.6 µM
IC50 [10]: 57.8 µM
selectivity ratio [11]: 11.5
IC50 [3]: 19.1 µM
logP [1]: 4.3
IC50 [4]: 5.04 µM

C=CCc1ccc(O)c(-c2ccc(O)c(CC(CO)OC)c2)c1 (stereo not given)
IC50 [5]: > 40 µM
IC50 [6]: > 40 µM
logP [1]: 3.7
IC50 [7]: > 40 µM

C=CCc1cc(NC(C)=O)c(O)c(-c2cc(CC=C)c(O)c(NC(C)=O)c2)c1
IC50 [2]: > 128 µM
IC50 [3]: > 128 µM
logP [1]: 3.09
IC50 [4]: > 128 µM

CCCc1ccc(O)c(-c2ccc3c(c2)CC(C)O3)c1 (stereo not given)
IC50 [2]: 96.1 µM
IC50 [3]: 122 µM
logP [1]: 5.13
IC50 [4]: 72.9 µM

C=CCc1cc(-c2ccc3c(c2)OCCO3)ccc1O
logP [1]: 3.98

C=CCc1cc(-c2ccc3c(c2)OCO3)ccc1O
logP [1]: 4.36

C=CCc1cc(/C=N/O)c(O)c(-c2cc(/C=N/O)c(O)c(CC=C)c2)c1
logP [1]: 5.49

C=CCc1ccc(O)c(-c2cc(CC=C)c(O)c(C(C)(C)C)c2)c1
IC50 [2]: 25.7 µM
IC50 [3]: 31.1 µM
logP [1]: 6.43
IC50 [4]: 32.5 µM

C=CCc1cc(-c2cc(CC=C)c(O)c([N+](=O)[O-])c2)c(O)c([N+](=O)[O-])c1
IC50 [2]: > 128 µM
IC50 [3]: > 128 µM
logP [1]: 4.57
IC50 [4]: > 128 µM

C=CCc1cc(/C=N/Nc2ccccc2)c(O)c(-c2ccc(O)c(CC=C)c2)c1
logP [1]: 7.76

C=CCc1ccc(O)c(-c2cc(/C=N/O)c(O)c(CC=C)c2)c1
logP [1]: 5.14

C=CCc1ccc(O)c(-c2cc(/C=C3\SC(=O)NC3=O)c(O)c(CC=C)c2)c1
logP [1]: 4.27

C=CCc1ccc(O)c(-c2cc(/C=C(\C#N)C(=O)OCC)c(O)c(CC=C)c2)c1
logP [1]: 5.23

C=CCc1cc(/C=C2\SC(=O)NC2=O)c(O)c(-c2cc(/C=C3\SC(=O)NC3=O)c(O)c(CC=C)c2)c1
logP [1]: 3.74

C=CCc1cc(/C=C(\C#N)C(=O)OCC)c(O)c(-c2ccc(O)c(CC=C)c2)c1
logP [1]: 5.44

C=CCc1cc(C=O)c(O)c(-c2cc(C=O)c(O)c(CC=C)c2)c1
IC50 [12]: 32.6 µM
logP [1]: 4.23
IC50 [13]: 31.4 µM
IC50 [14]: > 77.6 µM

C=CCc1cc(C=O)c(O)c(-c2ccc(O)c(CC=C)c2)c1
IC50 [12]: 54.6 µM
logP [1]: 4.72
IC50 [14]: > 85 µM

C=CCc1cc(/C=N/CCN)c(O)c(-c2ccc(O)c(CC=C)c2)c1
logP [1]: 3.57

C=CCc1cc(/C=C2\SC(=O)NC2=O)c(O)c(-c2ccc(O)c(CC=C)c2)c1
logP [1]: 4.48

C=CCc1ccc(OC)c(-c2ccc(OC)c(CC=C)c2)c1
logP [1]: 5.35

C=CCc1ccc(OC)c(-c2ccc(O)c(CC=C)c2)c1
logP [1]: 5.28

C=CCc1ccc(Oc2cc(CC=C)ccc2O)cc1 [ISOMAGNOLOL]
logP [1]: 4.82

C=CCc1ccc(O)c(-c2cc(CC=C)ccc2O)c1 [MAGNOLOL]
logP [1]: 4.8

C=CCc1ccc(O)c(-c2ccc(OC)c(CC=C)c2)c1 [METHYLHONOKIOL]
logP [1]: 5.07
